Here are results for 17 compounds from ChEMBL document CHEMBL1132143, “Effect of A-ring modifications on the DNA-binding behavior and cytotoxicity of pyrrolo[2,1-c][1,4]benzodiazepines” (J Med Chem, 1999).

Experiment [1] relates to L1210. As to the kind of experiment: Tested for cytotoxicity against L1210 mouse Leukemia cell. It is filed as functional, cell-based. The method in brief: (§1)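 L1210 mouse leukemia grown in suspension. Seeded day 0 at 10^4 cells/mL in RPMI 1640 with 10% horse serum. Log phase checked day 1, then compound added for 48 h at 37 °C. Cells counted day 3 by Coulter counter. IC50 is 50% growth inhibition versus solvent-treated controls. Dose range 10^-4–10^-11 M in 10-fold steps, <0.05% v/v DMSO.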

Experiment [2] concerns Calf thymus DNA. The experiment in a line: Tested for thermal denaturation against CT-DNA at 18 hours. The settings on record: Bos taurus.
The subject of experiment [3] is Calf thymus DNA. As to the kind of experiment: Tested for thermal denaturation against CT-DNA at 4 hours. It counts as nucleic-acid assay. The settings on record: Bos taurus. In a few lines: (§2)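 CT-DNA (42% G+C) at 100 μM in DNA phosphate with compound at 20 μM (5:1 ratio). Buffer pH 7.00, 10 mM sodium phosphate, 1 mM EDTA, ≤0.6% v/v MeOH. Incubated at 37.0 °C for the stated time. Melted at 1 °C/min from 45 to 98 °C, read at 260 nm. ΔTm is Tm with ligand minus free DNA Tm, MeOH-corrected; mean ± SD of ≥3 runs.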

Experiment [4] is described as follows: Tested for cytotoxicity against ADJ/PC6 mouse plasmacytoma. It is filed as functional, cell-based. In a few lines:
(§3)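 ADJ/PC6 mouse plasmacytoma grown in suspension. Seeded day 0 at 3–5 × 10^4 cells/mL in Dulbecco's medium with 20% horse serum. Log-phase confirmed day 1, then compound added for 72 h at 37 °C. Cells counted day 4 by Coulter counter. IC50 is the dose giving 50% growth inhibition versus solvent controls. Screened 10^-4–10^-11 M in 10-fold steps, <0.05% v/v DMSO.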

For another experiment, the system named is CH1. The experiment in a line: Tested for cytotoxicity against CH1 human ovarian cells. It is filed as functional, cell-based. The method in brief:
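CH1 human ovarian monolayer, plated day 0 at 100–200 cells per T25 flask in Dulbecco's medium with 10% fetal calf serum and allowed to attach overnight. Compound added day 1 and left continuously at 37 °C. Colonies fixed day 9 in EtOH, stained with methylene blue and counted. IC50 is 50% inhibition versus solvent controls. Range 10^-4–10^-11 M, 10-fold steps.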

For experiment [5], the system named is Calf thymus DNA. The experiment in a line: Tested for thermal denaturation against CT-DNA at 0 hours. Particulars: Bos taurus. It counts as nucleic-acid assay. The method in brief: as §2
Experiment [6] deals with L1210. As to the kind of experiment: Tested for cytotoxicity against L1210 Leukemia cell. It counts as functional, cell-based. Particulars: Mus musculus. In a few lines: as §1
The nature of experiment [7]: Tested for cytotoxicity against ADJ/PC6 plasmacytoma. It is filed as functional, cell-based, Mus musculus. In a few lines:
as §3

In experiment [8] the test system is Calf thymus DNA. As to the kind of experiment: Tested for thermal denaturation against CT-DNA. The settings on record: Bos taurus.

`COC1Nc2c(ccc(C)c2O)C(=O)N2C=C(/C=C/C(N)=O)C[C@@H]12` (some centres undefined): the figures for the IC50 (in the experiment with L1210 [1]; in [4]; in the experiment with CH1) were 22 nM, 2.8 nM and 320 nM, respectively. The values for the ΔTm in the experiment on Calf thymus DNA [2], in the experiment on Calf thymus DNA [3] and in the experiment on Calf thymus DNA [5] were 13 °C, 11.2 °C and 9.4 °C, respectively.
Regarding `COc1cc2c(cc1O)C(=O)N1CCC[C@H]1C=N2`, the ΔTm was found to be 0.6 °C in the experiment on Calf thymus DNA [2], 0.5 °C in the experiment on Calf thymus DNA [3] and 0.3 °C in the experiment on Calf thymus DNA [5]. The figures for the IC50 (in the experiment on L1210 [6]; in the experiment with CH1; in [7]) were 2700 nM, 200 nM and 2700 nM, respectively.
With `O=C1c2cc3c(cc2N=C[C@@H]2CCCN12)OCCO3`, the figures for the shift in melting temperature (ΔTm) with Calf thymus DNA [2], in the experiment with Calf thymus DNA [3] and in the experiment on Calf thymus DNA [5] were 0.5 °C, 0.3 °C and 0.1 °C, respectively. Further, the half-maximal inhibitory concentration (IC50) turned out to be 2700 nM in the experiment on L1210 [6], 460 nM in the experiment on CH1 and 3400 nM in [7].
As for `COc1cc2c(cc1O)N=C[C@@H]1CCCN1C2=O`, the ΔTm in the experiment on Calf thymus DNA [3] turned out to be 0.5 °C; with Calf thymus DNA [5], 0.3 °C. Also, the IC50 in the experiment on CH1 worked out at 100 nM; in [7], 330 nM.
For `COc1cc2c(cc1OCCCOCc1ccccc1)N=C[C@@H]1CCCN1C2=O`, the thermal shift (ΔTm) in the experiment with Calf thymus DNA [2] turned out to be 0.6 °C; with Calf thymus DNA [3] it was 0.4 °C; in the experiment on Calf thymus DNA [5], 0.2 °C. The IC50 in the experiment with L1210 [6] was found to be 2400 nM; with CH1, 290 nM; in [7], 2300 nM.
With `CO[C@H]1Nc2ncccc2C(=O)N2CCC[C@@H]12`, the ΔTm in the experiment on Calf thymus DNA [8] was determined as 0.5 °C; with Calf thymus DNA [3], 0.5 °C; in the experiment on Calf thymus DNA [5] it was 0.3 °C. In addition, the IC50 in the experiment with L1210 [1] was 13000 nM; in [4] it was more than 50000 nM; in the experiment on CH1, 43000 nM.
`COC(=O)c1c2c(nn1C)C(=O)N1CCC[C@H]1C=N2`: the results for the ΔTm in the experiment on Calf thymus DNA [8], in the experiment with Calf thymus DNA [3] and in the experiment with Calf thymus DNA [5] were 0.5 °C, 0.3 °C and 0.2 °C, respectively. In addition, the IC50 was 35000 nM in the experiment on L1210 [1], more than 50000 nM in experiment [4] and more than 100000 nM with CH1.
As to `COc1cc2c(cc1NC(=O)OCc1ccccc1)N=C[C@@H]1CCCN1C2=O`, the ΔTm amounted to 0.4 °C with Calf thymus DNA [8], 0.2 °C in the experiment with Calf thymus DNA [3] and 0.1 °C with Calf thymus DNA [5]. Besides, the results for the IC50 (in the experiment on L1210 [1]; in experiment [4]; in the experiment on CH1) were 4500 nM, 3200 nM and 1800 nM, respectively.
Regarding `C/C=C1\C[C@H]2C=Nc3cc(O)c(OC)cc3C(=O)N2C1`, the ΔTm with Calf thymus DNA [2] worked out at 2.6 °C; in the experiment on Calf thymus DNA [3] it was 2.4 °C; in the experiment on Calf thymus DNA [5], 1 °C. The results for the IC50 (with L1210 [6]; in the experiment on CH1; in experiment [7]) were 3.7 nM, 0.13 nM and 1.8 nM, respectively.
For `COc1cc2c(cc1OCc1ccccc1)N=C[C@@H]1CCCN1C2=O`, the ΔTm amounted to 0.4 °C with Calf thymus DNA [2], 0.4 °C with Calf thymus DNA [3] and 0.2 °C with Calf thymus DNA [5]. Also, the IC50 in the experiment with L1210 [6] worked out at 3000 nM; in the experiment on CH1 it was 1000 nM; in experiment [7] it was 370 nM.
In the case of `O=C1c2cc3c(cc2N=C[C@@H]2CCCN12)OCO3`, the shift in melting temperature (ΔTm) with Calf thymus DNA [2] amounted to 0.4 °C; in the experiment on Calf thymus DNA [3], 0.2 °C; in the experiment on Calf thymus DNA [5], 0.1 °C. For the same compound, the IC50 was 1500 nM in the experiment on L1210 [6], 260 nM in the experiment on CH1 and 1900 nM in experiment [7].
As to `CO[C@H]1Nc2nccnc2C(=O)N2CCC[C@@H]12`, the values for the ΔTm in the experiment on Calf thymus DNA [8], with Calf thymus DNA [3] and in the experiment on Calf thymus DNA [5] were 0.7 °C, 0.6 °C and 0.3 °C, respectively. The compound also showed an IC50 with CH1 of 17000 nM.
For the compound `CCCCOC1CC[C@H]2C=Nc3cc(O)c(OC)cc3C(=O)N12` (some centres undefined), the ΔTm with Calf thymus DNA [2] is 0.8 °C; in the experiment on Calf thymus DNA [3], 0.6 °C; in the experiment with Calf thymus DNA [5], 0.5 °C. Further, the IC50 was determined as 2700 nM in the experiment with L1210 [6], 430 nM in the experiment with CH1 and 1300 nM in [7].
Turning to `CO[C@@H]1Nc2ncccc2C(=O)N2CCC[C@@H]12`, the ΔTm in the experiment on Calf thymus DNA [8] turned out to be 0.5 °C; in the experiment on Calf thymus DNA [3], 0.5 °C; with Calf thymus DNA [5] it was 0.3 °C. Besides, the IC50 in the experiment on L1210 [1] was 13000 nM; in [4], more than 50000 nM; in the experiment with CH1 it was 43000 nM.
As to `O=C1c2ccccc2N=C[C@@H]2CCCN12`, the ΔTm with Calf thymus DNA [2] was determined as 0.6 °C; in the experiment with Calf thymus DNA [3], 0.4 °C; in the experiment on Calf thymus DNA [5], 0.3 °C. Besides, the IC50 in the experiment on L1210 [6] was more than 100000 nM; in the experiment on CH1, 42000 nM; in experiment [7], 38000 nM.
For `COC(=O)CCOc1cc2c(cc1OC)C(=O)N1CCC[C@H]1C=N2`, the shift in melting temperature (ΔTm) in the experiment with Calf thymus DNA [2] stood at 0.6 °C; in the experiment on Calf thymus DNA [3], 0.5 °C; in the experiment on Calf thymus DNA [5], 0.3 °C. For the same compound, the IC50 with CH1 came to 4400 nM.
Take `COc1nc(OC)c2c(n1)C(=O)N1CCC[C@H]1C=N2`: the ΔTm was determined as 0.3 °C in the experiment with Calf thymus DNA [8], 0.2 °C with Calf thymus DNA [3] and 0.1 °C in the experiment on Calf thymus DNA [5]. The compound also returned an IC50 with L1210 [1] of 42000 nM.
